Assay [1] is described as follows: reducers of endogenous Her2 protein level, primary screen, SKBR3 breast tumor cells, AlphaScreen, ATP viability (AID 461;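 active = Her2 level under about 52% in both replicate screens, with viability over 70% of control, limit read from the data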;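 as to Her2 level: lower value means less Her2 protein in the cells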;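 as to viability: percent of carrier control wells set as 100% viability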). The settings on record: 18-24 h, measured here: SKBR3 viability, ATP luminescence, at 10 µM. A general note: Bead proximity is the source of the signal in Alpha formats.
In assay [2] the target is Receptor tyrosine-protein kinase erbB-2 (Homo sapiens) (UniProt P04626). Described as above. To be noted: 18-24 h, at 10 µM, stronger effect = lower value.
Sequence of Receptor tyrosine-protein kinase erbB-2 (Homo sapiens) (P04626 whole entry, looked up): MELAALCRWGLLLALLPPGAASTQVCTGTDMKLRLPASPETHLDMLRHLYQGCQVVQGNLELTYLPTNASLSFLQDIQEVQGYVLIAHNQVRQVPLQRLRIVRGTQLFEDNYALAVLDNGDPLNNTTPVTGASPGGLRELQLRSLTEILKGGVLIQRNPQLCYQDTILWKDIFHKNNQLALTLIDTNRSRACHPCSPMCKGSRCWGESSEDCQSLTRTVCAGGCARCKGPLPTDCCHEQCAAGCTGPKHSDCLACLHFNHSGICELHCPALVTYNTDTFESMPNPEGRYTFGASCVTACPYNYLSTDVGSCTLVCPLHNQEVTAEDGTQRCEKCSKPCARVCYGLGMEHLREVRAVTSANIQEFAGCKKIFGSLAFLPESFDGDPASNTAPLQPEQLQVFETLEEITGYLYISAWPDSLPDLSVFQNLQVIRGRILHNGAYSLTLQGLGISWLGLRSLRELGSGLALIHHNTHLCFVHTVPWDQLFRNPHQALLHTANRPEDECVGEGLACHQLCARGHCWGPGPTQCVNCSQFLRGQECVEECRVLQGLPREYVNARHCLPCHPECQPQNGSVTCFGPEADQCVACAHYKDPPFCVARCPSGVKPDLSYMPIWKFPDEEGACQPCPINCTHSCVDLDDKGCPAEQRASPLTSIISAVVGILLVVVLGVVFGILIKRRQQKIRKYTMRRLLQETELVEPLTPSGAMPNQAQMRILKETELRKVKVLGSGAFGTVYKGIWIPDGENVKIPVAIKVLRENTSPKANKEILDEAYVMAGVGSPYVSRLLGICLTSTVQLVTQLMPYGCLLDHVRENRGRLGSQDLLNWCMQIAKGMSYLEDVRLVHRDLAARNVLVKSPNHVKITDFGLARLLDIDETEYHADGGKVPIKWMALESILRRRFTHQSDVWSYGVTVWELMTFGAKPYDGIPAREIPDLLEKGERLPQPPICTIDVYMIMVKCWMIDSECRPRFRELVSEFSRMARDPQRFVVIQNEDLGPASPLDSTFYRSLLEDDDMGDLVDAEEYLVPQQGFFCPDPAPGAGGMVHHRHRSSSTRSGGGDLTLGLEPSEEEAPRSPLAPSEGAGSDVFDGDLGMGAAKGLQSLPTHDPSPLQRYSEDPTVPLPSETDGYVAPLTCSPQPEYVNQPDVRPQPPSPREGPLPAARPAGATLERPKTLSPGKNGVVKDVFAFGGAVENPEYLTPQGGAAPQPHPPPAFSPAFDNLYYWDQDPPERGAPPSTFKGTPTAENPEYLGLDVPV
Assay [3] can be described thus: SK-BR-3 cell growth inhibitors, pilot screen, 24 h, human (AID 572;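 active = viability at or below 10% of carrier control in both of two separate runs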;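 also: compound exposure lasted between 18 and 24 h rather than exactly 24 h; 100% = carrier-treated control wells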). The settings on record: SK-BR-3 viability, CellTiter-Glo luminescence, at 10 µM, stronger effect = lower value. In general terms: ATP-based viability assays read luminescence as a measure of living cells.
Assay [4] is described as follows: HUVEC growth inhibition – cell-based, human, primary screen (AID 575;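 active = viability at or below 30% in both replicate assays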;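 also: 100% = median of untreated cell wells with 0.1% DMSO on each plate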). To be noted: HUVEC proliferation, CellTiter-Glo luminescence, 72 h; at 10 µM; stronger effect = lower value. Summed up:
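System – primary HUVEC, no more than 12 passages · Medium – Low-serum (2% FBS) EBM, supplemented · Times – 72 h exposure, 37 °C, 5% CO2, 30 min RT equilibration · Measured by – luminescent ATP assay · Read-out – % viability relative to median vehicle-well signal on each plate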

Assay [5] in a line: growth inhibitors of H69AR lung tumor, primary screen, human, duplicate replicates (AID 580).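 Also: 100% = mean luminescence of untreated wells and 0% = no signal.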 To be noted: H69AR lung tumor cells viability, ATP luminescence, 72 h; at 10 µM; stronger effect = lower value.
The nature of assay [6]: reversal of MRP1-mediated doxorubicin resistance, pilot screen, H69AR cells, doxorubicin co-treatment (AID 601;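 active = viability loss from added drug above about 55%, and viability with drug at most 40%, in both replicates, limit read from the data, passing the limit was not always enough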). The settings on record: CellTiter-Glo, 72 h, at 10 µM; for differential viability (reversal): stronger effect = higher value.
A short description of assay [7]: 384-well plate pilot, post-Golgi transport modulator project, inhibition of yeast transport mutant growth (AID 636; in the data active = inhibition above about 31%). The settings on record: absorbance 615 nm, about 18 h, stronger effect = higher value.
Assay [8] in a line: growth suppression of yeast trafficking mutant, preliminary HTS, modulators of trafficking downstream of Golgi apparatus project, 1536-format plate, OD 615 nm (AID 637; in the data active = inhibition above about 30%). To be noted: yeast transport mutant growth, absorbance 615 nm, 18 h; stronger effect = higher value.
Where [9] appears, read: H69AR cells + 2 uM doxorubicin, measured here: viability with 2 uM doxorubicin, stronger effect = lower value.
Setting [10] is: H69AR cells, compound alone cytotoxicity.

The results in this text go back to PubChem BioAssay.

The structures appear in SMILES notation. Active and inactive are the calls of the source.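 The calls were made as follows, unless noted: active = viability at or under a set limit in both replicates, limit being median viability minus 3 SD (cut at about 48% in these data, passing the limit was not always enough); inconclusive = at or under the limit in just one replicate; inactive = at or above the limit in both replicates.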

For orientation: viability means a read-out of living cells in per cent, often relative to untreated cells. The inhibition is the relative decrease from the control value, in per cent. Turning to `CCCOc1cccc(-c2nnc(N)s2)c1`, the viability in assay [1] was 102%; in assay [3], 102% (inactive); in assay [4], 87.4% (inactive); in assay [5], 100% (inactive); in assay [6] (setting [9]) it was 78.5%; in assay [6] (setting [10]) it was 100%. The Her2 level in assay [2] was 121% (inactive). Further, in assay [6] (H69AR cells + 2 uM doxorubicin), the differential viability (reversal) was 21.6% (inactive). Also, the inhibition in assay [7] was -4.8% (inactive); in assay [8], -5.56% (inactive).
With `CN(Cc1cccs1)C(=O)CCc1ccc(S(=O)(=O)N2CCOCC2)cc1`, the viability in assay [1] was 97.5%; in assay [3] it was 97.5% (inactive); in assay [4], 111% (inactive); in assay [5], 87.4% (inactive); in assay [6] (setting [9]), 97.6%; in assay [6] (setting [10]), 87.4%. For the same compound, the Her2 level in assay [2] is 116% (inactive). In addition, in assay [6] (H69AR cells + 2 uM doxorubicin), the differential viability (reversal) was -10.2% (inactive). The inhibition is -5.06% (inactive) in assay [7] and -12.5% (inactive) in assay [8].
Turning to `C=CCOc1ccc(C2C(C(=O)c3ccco3)=C(O)C(=O)N2Cc2cccnc2)cc1` (stereo not given), the viability was 108% in assay [1]; 108% (inactive) in assay [3]; 119% (inactive) in assay [4]; 90.9% (inactive) in assay [5]; 88% in assay [6] (setting [9]); 90.9% in assay [6] (setting [10]). In addition, the Her2 level in assay [2] was 89.5% (inactive). In assay [6] (H69AR cells + 2 uM doxorubicin), the differential viability (reversal) is 2.87% (inactive). Further, the inhibition is -1.71% (inactive) in assay [7] and 8.69% (inactive) in assay [8].
Turning to `N#Cc1nc(COc2ccccc2)oc1NCCCn1ccnc1`, the viability is 104% in assay [1]; 104% (inactive) in assay [3]; 96.5% (inactive) in assay [4]; 112% (inactive) in assay [5]; 107% in assay [6] (setting [9]); 112% in assay [6] (setting [10]). Further, the Her2 level in assay [2] was 103% (inactive). Besides, the differential viability (reversal) in assay [6] (H69AR cells + 2 uM doxorubicin) is 5.22% (inactive). In addition, the inhibition in assay [7] was -0.39% (inactive); in assay [8], 5.56% (inactive).
Regarding `O=C(O)c1cc2nc(-c3ccc(F)cc3)cc(C(F)(F)F)n2n1`, the viability in assay [1] was 94%; in assay [3], 94% (inactive); in assay [4], 82% (inactive); in assay [5] it was 93.2% (inactive); in assay [6] (setting [9]) it was 89.2%; in assay [6] (setting [10]), 93.2%. Further, the Her2 level in assay [2] is 118% (inactive). Also, the differential viability (reversal) in assay [6] (H69AR cells + 2 uM doxorubicin) is 4% (inactive). Moreover, the inhibition in assay [7] was -2.24% (inactive); in assay [8] it was -1% (inactive).
For `O=C(CSc1nnc(-c2cccnc2)o1)OC1CCCCC1`, the viability in assay [1] was 110%; in assay [3] it was 110% (inactive); in assay [4] it was 95.8% (inactive); in assay [5] it was 101% (inactive); in assay [6] (setting [9]), 87.9%; in assay [6] (setting [10]), 101%. Further, the Her2 level in assay [2] was 110% (inactive). For the same compound, the differential viability (reversal) in assay [6] (H69AR cells + 2 uM doxorubicin) was 13.2% (inactive). Besides, the inhibition in assay [7] was -7.87% (inactive); in assay [8] it was 0.48% (inactive).
As to `Cc1ccc(C(C)C)c(OCCn2c(=O)oc3ccccc32)c1`, the viability in assay [1] was 89%; in assay [3] it was 89% (inactive); in assay [4], 87.9% (inactive); in assay [5] it was 95.8% (inactive); in assay [6] (setting [9]), 82.3%; in assay [6] (setting [10]), 95.8%. In addition, the Her2 level in assay [2] was 133% (inactive). Besides, the differential viability (reversal) in assay [6] (H69AR cells + 2 uM doxorubicin) was 13.5% (inactive). Also, the inhibition in assay [7] is 0.79% (inactive); in assay [8], -3.83% (inactive).
Regarding `COc1ccc(/C(O)=C2/C(=O)C(=O)N(CCN(C)C)C2c2ccccn2)cc1OC` (stereo not given), the viability in assay [1] was 92.5%; in assay [3], 92.5% (inactive); in assay [4], 103% (inactive); in assay [5], 91.5% (inactive); in assay [6] (setting [9]) it was 88.3%; in assay [6] (setting [10]), 91.5%. For the same compound, the Her2 level in assay [2] is 91.5% (inactive). For the same compound, the differential viability (reversal) in assay [6] (H69AR cells + 2 uM doxorubicin) is 3.17% (inactive). In addition, the inhibition is -4.19% (inactive) in assay [7] and -6.19% (inactive) in assay [8].
On to `Cc1noc(C)c1S(=O)(=O)Nc1c(C)n(C)n(-c2ccccc2)c1=O`, for which the viability was 108% in assay [1]; 108% (inactive) in assay [3]; 104% (inactive) in assay [4]; 98.4% (inactive) in assay [5]; 90.3% in assay [6] (setting [9]); 98.4% in assay [6] (setting [10]). Besides, the Her2 level in assay [2] was 99% (inactive). The differential viability (reversal) in assay [6] (H69AR cells + 2 uM doxorubicin) was 8.05% (inactive). The figures for the inhibition in assay [7] and in assay [8] were -5.13% (inactive) and -1.11% (inactive), respectively.
Take `CCOC(=O)Nc1sc(=S)n(C)c1C`: the viability is 92.5% in assay [1]; 92.5% (inactive) in assay [3]; 104% (inactive) in assay [4]; 98% (inactive) in assay [5]; 94.9% in assay [6] (setting [9]); 98% in assay [6] (setting [10]). For the same compound, the Her2 level in assay [2] is 96% (inactive). Moreover, the differential viability (reversal) in assay [6] (H69AR cells + 2 uM doxorubicin) was 3.1% (inactive). Further, the inhibition in assay [7] is -3.95% (inactive); in assay [8] it was 0.16% (inactive).
For the compound `CC(C)(C)c1cc(C(=O)O)nn1-c1ccccc1`, the viability was 112% in assay [1]; 112% (inactive) in assay [3]; 98.1% (inactive) in assay [4]; 92.2% (inactive) in assay [5]; 87.1% in assay [6] (setting [9]); 92.2% in assay [6] (setting [10]). In addition, in assay [2], the Her2 level is 92% (inactive). Also, in assay [6] (H69AR cells + 2 uM doxorubicin), the differential viability (reversal) is 5.08% (inactive). Moreover, the inhibition in assay [7] is -4.47% (inactive); in assay [8], -2.54% (inactive).
In the case of `CS(=O)(=O)N(Cc1nc2sc3c(c2c(=O)[nH]1)CCCC3)C1CCCCC1`, the viability was 91% in assay [1]; 91% (inactive) in assay [3]; 77.9% (inactive) in assay [4]; 84% (inactive) in assay [5]; 82.7% in assay [6] (setting [9]); 84% in assay [6] (setting [10]). Also, the Her2 level in assay [2] was 112% (inactive). Further, the differential viability (reversal) in assay [6] (H69AR cells + 2 uM doxorubicin) is 1.24% (inactive). The inhibition in assay [7] is -4.8% (inactive); in assay [8], -0.49% (inactive).
Consider `Cc1occc1-c1nnc(SCC(=O)c2ccc(F)cc2)n1Cc1ccco1`, for which the viability is 77.5% in assay [1]; 77.5% (inactive) in assay [3]; 84.1% (inactive) in assay [4]; 85.3% (inactive) in assay [5]; 82.2% in assay [6] (setting [9]); 85.3% in assay [6] (setting [10]). For the same compound, the Her2 level in assay [2] is 82% (inactive). The differential viability (reversal) in assay [6] (H69AR cells + 2 uM doxorubicin) was 3.13% (inactive). Further, the figures for the inhibition in assay [7] and in assay [8] were -1.33% (inactive) and -0.16% (inactive), respectively.
Consider `COc1ccc(-c2nnc3sc(-c4c(OC)cccc4OC)nn23)cc1`, for which the viability was 105% in assay [1]; 105% (inactive) in assay [3]; 62.6% (inactive) in assay [4]; 75.9% (inactive) in assay [5]; 83.2% in assay [6] (setting [9]); 75.9% in assay [6] (setting [10]). In addition, the Her2 level in assay [2] is 93.5% (inactive). Moreover, the differential viability (reversal) in assay [6] (H69AR cells + 2 uM doxorubicin) was -7.34% (inactive). The inhibition in assay [7] is -5.13% (inactive); in assay [8], -7.58% (inactive).
For the compound `COC(=O)c1sc(N2C(=O)C(O)=C(C(=O)c3ccc(C)o3)C2c2ccc(F)cc2)nc1C` (stereo not given), the viability in assay [1] was 95%; in assay [3] it was 95% (inactive); in assay [4], 113% (inactive); in assay [5], 135% (inactive); in assay [6] (setting [9]) it was 73.8%; in assay [6] (setting [10]), 135%. The Her2 level in assay [2] is 81.5% (inactive). The differential viability (reversal) in assay [6] (H69AR cells + 2 uM doxorubicin) is 61.4% (inactive). For the same compound, the inhibition was -1.08% (inactive) in assay [7] and -1.48% (inactive) in assay [8].
As to `Cc1nc(N)c(C#N)c(-c2cccnc2)c1C`, the viability was 94% in assay [1]; 94% (inactive) in assay [3]; 74.3% (inactive) in assay [4]; 102% (inactive) in assay [5]; 115% in assay [6] (setting [9]); 102% in assay [6] (setting [10]). In assay [2], the Her2 level is 83.5% (inactive). The differential viability (reversal) in assay [6] (H69AR cells + 2 uM doxorubicin) is -13.1% (inactive). For the same compound, the inhibition is -2.4% (inactive) in assay [7] and -2.86% (inactive) in assay [8].
